Data as given in ChEMBL document CHEMBL1123654, “Synthesis of N-(3,6-dihydro-1(2H)-pyridinyl)benzamides with hyperglycemic-hypoglycemic activity” (J Med Chem, 1987).

Key:
Rattus norvegicus [1] = assay: Hyperglycemic activity and change in blood glucose concentration was reported 4 hours after administration (100 mg/Kg perorally); format: functional
Summary of the method: (§1)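 Overnight-fasted rats dosed orally at 100 mg/kg as a suspension in 1% tragacanth in distilled water. Tail capillary blood sampled at 0, 2 and 4 h after dosing. Serum glucose measured by spectrophotometry of enzymatically produced NADH2. Change is expressed relative to time zero as mean ± SEM of four animals; plus means a rise, minus a fall; p<0.05 marks significance.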

[2] = Partition coefficient (logP); format: physicochemical; details: octanol/water
Summary of the method: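 Partition coefficient calculated as P = C(octanol)/C(H2O), using the method of Fujita et al.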

Rattus norvegicus [3] = assay: Hyperglycemic activity and change in blood glucose concentration was reported 2 hours after administration of 100 mg/Kg perorally.; format: functional; summary of the method: as §1
Rattus norvegicus [4] = assay: Hyperglycemic activity and change in blood glucose concentration was reported 4 hours after administration of 100 mg/Kg perorally; format: functional; summary of the method: as §1
Rattus norvegicus [5] = assay: Hyperglycemic activity and change in blood glucose concentration was reported 2 hours after administration of 100 mg/Kg perorally; format: functional; summary of the method: as §1

SMILES	logP [2]	Change (Rattus norvegicus [1])	Change (Rattus norvegicus [3])	Change (Rattus norvegicus [4])	Change (Rattus norvegicus [5])
O=C(NN1CCC=C(F)C1)c1ccccc1	1.27	42%	64%	–	–
COC(=O)CCC1=CCCN(NC(=O)c2ccccc2)C1	0.74	6%	-2%	–	–
CC1=CCN(NC(=O)c2ccccc2)CC1	1.2	43%	48%	–	–
O=C(NN1CCC=CC1=O)c1ccccc1	1.17	4%	1%	–	–
CC(O)C1=CCN(NC(=O)c2ccccc2)CC1 (stereo unspecified)	0.0414	-5%	-10%	–	–
O=C(NN1CC=CCC1)c1ccccc1	–	50%	78%	–	–
CC(O)C1=CCCN(NC(=O)c2ccccc2)C1 (stereo unspecified)	0.447	-16%	-8%	–	–
CC1CC=CCN1NC(=O)c1ccccc1 (stereo unspecified)	0.699	16%	12%	–	–
CC1=C(C)CN(NC(=O)c2ccccc2)CC1	1.35	20%	27%	–	–
COCCCC1=CCCN(NC(=O)c2ccccc2)C1	0.908	-11%	-10%	–	–
CC(=O)C1=CCCN(NC(=O)c2ccccc2)C1	-0.0969	-17%	-5%	–	–
COC1=CCN(NC(=O)c2ccccc2)CC1	1.16	–	–	7%	5%
O=C(NN1CCC=C(CCCO)C1)c1ccccc1	1.12	-6%	-2%	–	–
CC1=CCCN(NC(=O)c2ccccc2)C1	1.37	116%	124%	–	–
COC1=CCCN(NC(=O)c2ccccc2)C1	1.62	-9%	–	–	-7%
CC(=O)OCCCC1=CCCN(NC(=O)c2ccccc2)C1	1.49	7%	-8%	–	–
C=C1C=CCN(NC(=O)c2ccccc2)C1	1.37	4%	–	–	5%
CCCNC(=O)NS(=O)(=O)c1ccc(Cl)cc1 [CHLORPROPAMIDE]	–	-38%	–	–	-42%

The next lines start with results.

logP [2]	SMILES	Change (Rattus norvegicus [1])	Change (Rattus norvegicus [3])	Change (Rattus norvegicus [4])	Change (Rattus norvegicus [5])
0.949	COC(=O)CCC1=CCN(NC(=O)c2ccccc2)CC1	-9%	-9%	–	–
1.52	CC(=O)OCCCC1=CCN(NC(=O)c2ccccc2)CC1	3%	2%	–	–
1.22	O=C(NN1CC=C(CCCO)CC1)c1ccccc1	-6%	4%	–	–
1	O=C(O)CCC1=CCN(NC(=O)c2ccccc2)CC1	7%	-4%	–	–
0.643	O=C(NN1CC=C(CO)CC1)c1ccccc1	-14%	-10%	–	–
0.38	CC(=O)C1=CCN(NC(=O)c2ccccc2)CC1	-19%	-12%	–	–
1.18	O=C(O)CCC1=CCCN(NC(=O)c2ccccc2)C1	-4%	-14%	–	–
1.49	COCCCC1=CCN(NC(=O)c2ccccc2)CC1	-9%	1%	–	–
